From ChEMBL document CHEMBL1833876 (J Med Chem, 2011)
Activity calls are given as the source filed them. No cut-off for these calls is given here.

Experiments:
[1] = biological target: T1, Proton-coupled folate transporter (Homo sapiens) (UniProt Q96NT5); assay: Inhibition of human PCFT-mediated [3H]MTX uptake expressed in chinese hamster R2 cells at pH 5.5 by dixon plot analysis relative to PMX; type: cell-based; conditions: concentration not given here
T1 sequence (whole entry): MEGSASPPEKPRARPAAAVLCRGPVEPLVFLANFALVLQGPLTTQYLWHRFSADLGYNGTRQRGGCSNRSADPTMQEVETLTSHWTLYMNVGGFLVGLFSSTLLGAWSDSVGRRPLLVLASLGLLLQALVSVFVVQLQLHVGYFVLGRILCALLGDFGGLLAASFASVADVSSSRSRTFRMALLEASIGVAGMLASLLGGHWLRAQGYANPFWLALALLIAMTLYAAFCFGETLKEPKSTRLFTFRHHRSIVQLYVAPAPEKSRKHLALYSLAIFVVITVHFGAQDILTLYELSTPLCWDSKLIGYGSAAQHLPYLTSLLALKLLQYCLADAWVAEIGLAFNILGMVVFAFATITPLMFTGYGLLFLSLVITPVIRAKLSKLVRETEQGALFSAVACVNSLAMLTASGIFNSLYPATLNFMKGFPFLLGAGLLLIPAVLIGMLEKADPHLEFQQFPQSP

[2] = test system: IGROV-1; assay: Antitumor activity against human IGROV1 cells expressing human RFC, FRalpha and PCFT xenografted in SCID mouse assessed as tumor growth inhibition at 25 mg/kg, iv administered on days 3, 7, […], […], and […] postimplantation; type: functional
[3] = test system: R2; assay: Antiproliferative activity against chinese hamster R2 cells expressing human PCFT assessed as growth inhibition in the presence of 60 uM adenosine; type: functional, cell-based; conditions: Cricetulus griseus
Procedure, shortened: (§1)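 R2/hPCFT4 cells were grown in folate-free RPMI with 25 nM leucovorin and 10% dFBS and exposed to antifolate for up to 96 h. Rescue co-incubations used thymidine (10 µM), adenosine (60 µM) and AICA (320 µM), alone or combined. Viability was read by CellTiter-blue.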

[4] = test system: Mus musculus; assay: Toxicity in human IGROV1 cells expressing human RFC, FRalpha and PCFT xenografted SCID mouse assessed as weight loss at 40 mg/kg, iv administered on days 3, 7, 11, 15, and 19 postimplantation measured on day 10 post last treatment; conditions: in vivo
[5] = test system: Mus musculus; assay: Toxicity in human IGROV1 cells expressing human RFC, FRalpha and PCFT xenografted SCID mouse assessed as reversible weight loss at 25 to 40 mg/kg, iv administered on days 3, 7, 11, 15, and 19 postimplantation; type: organism-based, IGROV-1; set-up: dose 25-40 mg/kg, route intravenous; conditions: in vivo
Procedure, shortened: (§2)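 Female ICR SCID mice, 10 weeks old, on a folate-deficient diet from 24 days before implant. Bilateral subcutaneous IGROV1 tumour fragments (30–60 mg, by trocar); mice pooled, then randomised. IV dosing on days 3, 7, 11, 15 and 19. Mice weighed daily; tumours measured by caliper 2–3 times weekly; mice sacrificed at 1500 mg tumour burden. Weight-loss nadir and recovery recorded.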

[6] = test system: Mus musculus; assay: Toxicity in human IGROV1 cells expressing human RFC, FRalpha and PCFT xenografted SCID mouse assessed as weight loss at 40 mg/kg, iv administered on days 3, 7, 11, 15, and 19 postimplantation measured on day 21; type: organism-based, IGROV-1; set-up: dose 40 mg/kg, route intravenous; conditions: in vivo; procedure, shortened: as §2
[7] = test system: Mus musculus; assay: Toxicity in human IGROV1 cells expressing human RFC, FRalpha and PCFT xenografted SCID mouse assessed as mortality at 25 to 40 mg/kg, iv administered on days 3, 7, […], […], and […] postimplantation; type: organism-based, IGROV-1; conditions: in vivo
[8] = biological target: T1, Proton-coupled folate transporter (Homo sapiens); assay: Inhibition of human PCFT-mediated [3H]MTX uptake expressed in chinese hamster R2 cells at pH 6.8 […] relative to PMX; type: cell-based; conditions: concentration not given here
[9] = Antiproliferative activity against chinese hamster R2(VC) cells assessed as reduction of viable cells after 96 hrs; conditions: Cricetulus griseus
[10] = test system: R2; assay: Decrease in intracellular ATP concentration in chinese hamster R2 cells expressing human PCFT at 1 uM after 24 hrs by HPLC relative to control at pH 6.8; type: functional, Cricetulus griseus; set-up: scale not given: the % may be the effect or the level left
Procedure, shortened: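 R2/hPCFT4 CHO cells seeded in folate-free RPMI 1640 with 10% dialysed FBS and 25 nM leucovorin (pH 7.2). After 24 h, switched to the same medium buffered to pH 6.8 with 25 mM PIPES/25 mM HEPES. Drug at 1 µM, or vehicle (0.5% DMSO or H2O), for 24 h. Nucleotides extracted; ATP quantified by HPLC against vehicle control.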

[11] = test system: Mus musculus; assay: Toxicity in human IGROV1 cells expressing human RFC, FRalpha and PCFT xenografted SCID mouse assessed as weight loss at 25 mg/kg, iv administered on days 3, 7, 11, 15, and 19 postimplantation measured on day 13; type: organism-based, IGROV-1; set-up: dose 25 mg/kg, route intravenous; conditions: in vivo; procedure, shortened: as §2
[12] = test system: IGROV-1; assay: Antiproliferative activity against human IGROV1 cells expressing human RFC, FRalpha and PCFT assessed as reduction of viable cells after 96 hrs in the presence of 200 nM folic acid; type: functional, cell-based; conditions: IGROV-1, 96 h
Procedure, shortened: (§3)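 Same 96 h CellTiter-blue proliferation set-up in folate-free RPMI/10% dFBS with 2 nM leucovorin. Run in parallel incubations that included 200 nM folic acid alongside the antifolate, to establish FR-dependent uptake.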

[13] = test system: R2; assay: Antiproliferative activity against chinese hamster R2 cells expressing human PCFT assessed as growth inhibition in the presence of 320 uM AICA; type: functional, cell-based; conditions: Cricetulus griseus; procedure, shortened: as §1
[14] = test system: R2; assay: Antiproliferative activity against chinese hamster R2 cells expressing human PCFT assessed as inhibition of colony formation after 10 to 14 days; type: functional, cell-based, Cricetulus griseus
[15] = test system: IGROV-1; assay: Antitumor activity against human IGROV1 cells expressing human RFC, FRalpha and PCFT xenografted in standard folate diet fed SCID mouse assessed as tumor growth inhibition at 25 to 40 mg/kg, iv administered on days 3, 7, […], […], and […] postimplantation; type: functional; conditions: dose mg/kg 25-40
[16] = test system: IGROV-1; assay: Antiproliferative activity against human IGROV1 cells expressing human RFC, FRalpha and PCFT assessed as reduction of viable cells after 96 hrs; type: functional, cell-based; conditions: IGROV-1, 96 h
[17] = test system: R2; assay: Antiproliferative activity against chinese hamster R2 cells assessed as reduction of viable cells after 96 hrs; conditions: Cricetulus griseus, R2, 96 h
[18] = Inhibition of GARFTase in chinese hamster R2 cells expressing human PCFT assessed as incorporation of [14C]glycine into [14C]formyl GAR in the presence of 4 uM azaserine; type: cell-based, Cricetulus griseus
[19] = Antiproliferative activity against chinese hamster RT16 cells expressing human FRalpha assessed as reduction of viable cells after 96 hrs in the presence of 200 nM folic acid; type: functional, cell-based; conditions: Cricetulus griseus, RT16, 96 h; procedure, shortened: as §3
[20] = test system: Mus musculus; assay: Toxicity in human IGROV1 cells expressing human RFC, FRalpha and PCFT xenografted SCID mouse assessed as weight loss at 25 mg/kg, iv administered on days 3, 7, 11, 15, and 19 postimplantation measured on day 27 post last treatment; type: organism-based, IGROV-1; set-up: dose 25 mg/kg, route intravenous; conditions: in vivo
Procedure, shortened: (§4)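 Female ICR SCID mice (10 weeks old) were fed a folate-deficient or folate-replete diet from 24 days before implant. IGROV1 tumor fragments (30–60 mg) were implanted bilaterally s.c. by trocar, and mice were randomized. Dosing was i.v. on a Q4dx5 schedule (days 3, 7, 11, 15, 19). Mice were weighed daily to track weight-loss nadir and recovery.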

[21] = Antiproliferative activity against chinese hamster PC43-10 expressing human RFC assessed as reduction of viable cells after 96 hrs; type: functional; conditions: Cricetulus griseus, PC43-10, 96 h
[22] = test system: Mus musculus; assay: Toxicity in human IGROV1 cells expressing human RFC, FRalpha and PCFT xenografted SCID mouse assessed as weight loss at 25 mg/kg, iv administered on days 3, 7, 11, 15, and 19 postimplantation measured on day 8 post last treatment; type: organism-based, IGROV-1; set-up: dose 25 mg/kg, route intravenous; conditions: in vivo; procedure, shortened: as §4
[23] = test system: KB; assay: Antiproliferative activity against human KB cells expressing human RFC, FRalpha and PCFT assessed as reduction of viable cells after 96 hrs; type: functional, cell-based
[24] = test system: KB; assay: Antiproliferative activity against human KB cells expressing human RFC, FRalpha and PCFT assessed as reduction of viable cells after 96 hrs in the presence of 200 nM folic acid; type: functional, cell-based; procedure, shortened: as §3
[25] = test system: IGROV-1; assay: Antitumor activity against human IGROV1 cells expressing human RFC, FRalpha and PCFT xenografted in SCID mouse assessed as tumor growth inhibition at 40 mg/kg, iv administered on days 3, 7, […], […], and […] postimplantation; type: functional

Nc1nc2[nH]c(CCCc3ccc(C(=O)N[C@@H](CCC(=O)O)C(=O)O)s3)cc2c(=O)[nH]1
inhibition [1]: 35%
T/C [2]: 16%
Activity [3]: inactive
Activity [4]: Non-toxic
Activity [5]: 2.7%
Activity [6]: 9.4%
Activity [7]: Non-toxic
inhibition [8]: 18%
IC50 [9]: 288 nM
Activity [10]: 90%
Activity [11]: 6.3%
IC50 [12]: > 1000 nM
Activity [13]: inactive
IC50 [14]: 1.4 nM
T/C [15]: 67%
IC50 [16]: 0.55 nM
IC50 [17]: 274 nM
IC50 [18]: 0.69 nM
IC50 [19]: > 1000 nM
Activity [20]: Non-toxic
IC50 [21]: 101 nM
Activity [22]: Non-toxic
IC50 [23]: 0.26 nM
IC50 [24]: > 1000 nM
T/C [25]: 14%
